This passage reports Activity results from ChEMBL document CHEMBL1123513, “Role of the C-terminal carboxylate in angiotensin II activity: alcohol, ketone, and ester analogues of angiotensin II” (1986).

For assay [1], the species on record is Rattus norvegicus. The assay can be described thus: Compound was tested for oxytocic response in rat. The format is functional.
The species entered for assay [2] is Rattus norvegicus. The assay can be described thus: Compound was tested for pressor response in rat. The format is functional. The gist of the method: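 Urethane-anesthetized male Zivic-Miller rats; blood pressure recorded from the cannulated left femoral artery via a linear core transducer. Peptides were injected into the cannulated right jugular vein with an automatic dispensing syringe. An AII dose-response curve was run before and after each analogue, so each animal served as its own control. Dose-response data are given as mean ± SEM, with the number of animals stated.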

Square brackets hold non-standard residues; d marks the D form. Peptide text beside a SMILES is read from it. * marks the point of attachment. αMeF = C[C@](N)(Cc1ccccc1)C(=O)O; Phe(ol) = N[C@H](CO)Cc1ccccc1; X1 = CC(=O)[C@H](Cc1ccccc1)N*

Consider `COC(=O)[C@](C)(Cc1ccccc1)NC(=O)[C@@H]1CCCN1C(=O)[C@H](Cc1c[nH]cn1)NC(=O)[C@@H](NC(=O)[C@H](Cc1ccc(O)cc1)NC(=O)[C@@H](NC(=O)[C@H](CCCN=C(N)N)NC(=O)[C@H](CC(N)=O)NC(C)=O)C(C)C)C(C)C` (Ac-NRVYVHP[αMeF]-OMe), for which the Activity in the assay listed under Rattus norvegicus [1] is 0.002%; in the assay listed under Rattus norvegicus [2], 0.001%.
Consider H-NRVYVHPF-OH [ANGIOTENSIN AMIDE], for which the Activity in the assay filed under Rattus norvegicus [1] and in the assay filed under Rattus norvegicus [2] was 100% in each case.
Regarding `COC(=O)[C@H](Cc1ccccc1)NC(=O)[C@@H]1CCCN1C(=O)[C@H](Cc1c[nH]cn1)NC(=O)[C@@H](NC(=O)[C@H](Cc1ccc(O)cc1)NC(=O)[C@@H](NC(=O)[C@H](CCCN=C(N)N)NC(=O)[C@H](CC(N)=O)NC(C)=O)C(C)C)C(C)C` (Ac-NRVYVHPF-OMe), the values for the Activity in the assay listed under Rattus norvegicus [1] and in the assay filed under Rattus norvegicus [2] were 20% and 13%, respectively.
The corresponding values for `CC(=O)N[C@@H](CC(N)=O)C(=O)N[C@@H](CCCN=C(N)N)C(=O)N[C@H](C(=O)N[C@@H](Cc1ccc(O)cc1)C(=O)N[C@H](C(=O)N[C@@H](Cc1c[nH]cn1)C(=O)N1CCC[C@H]1C(=O)N[C@H](CO)Cc1ccccc1)C(C)C)C(C)C` (Ac-NRVYVHP[Phe(ol)]) are 0.09% and 0.001%.
On the same counts, the results for `CC(=O)N[C@@H](CC(N)=O)C(=O)N[C@@H](CCCN=C(N)N)C(=O)N[C@H](C(=O)N[C@@H](Cc1ccc(O)cc1)C(=O)N[C@H](C(=O)N[C@@H](Cc1c[nH]cn1)C(=O)N1CCC[C@H]1C(=O)N[C@@H](Cc1ccccc1)C(C)=O)C(C)C)C(C)C` (Ac-NRVYVHP-X1) are 0.4% and 0.03%.
